TNAP act hi DEA: TNAP (human) activation, high acceptor; AID 1136; 200,000 tested, under 10 active; P05186; purified TNAP, CDP-star luminescence, 1 M DEA, 30 min; hits give high values; 0 = EDTA background, 1 = DMSO-only activity; activation factor at 20 µM;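 active = activation factor at least 2 at 20 µM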
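Measured by: Luminescent substrate turnover signal | Test system: Human TNAP | Input: TNAP 1/800 final | Dosing: 20 µM single point | Schedule: 30 min, room temperature | Controls: EDTA wells as negative control, DMSO wells as positive control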
TNAP inh no acc: inhibitors of human TNAP without phosphate acceptor | inhibition, % at 20 µM | purified TNAP, CDP-star luminescence, 30 min | P05186 | 200,000 tested, 0.26% active;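 active = tissue-nonspecific alkaline phosphatase inhibition above about 50% at 20 µM in the single-dose screen, limit read from the data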;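 note: 0% = DMSO negative control and 100% = EDTA positive control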
PMI act: activators of human phosphomannose isomerase; 190,000 tested, 0.005% active; P34949; purified human PMI, coupled resazurin fluorescence, 20 min; hits give high values; 1 = vehicle control, 0 substrate-free wells; activation factor at 20 µM;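 active = activation factor of 2 or more at 20 µM, relative to plate controls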
Target sequence (P34949 whole entry, looked up): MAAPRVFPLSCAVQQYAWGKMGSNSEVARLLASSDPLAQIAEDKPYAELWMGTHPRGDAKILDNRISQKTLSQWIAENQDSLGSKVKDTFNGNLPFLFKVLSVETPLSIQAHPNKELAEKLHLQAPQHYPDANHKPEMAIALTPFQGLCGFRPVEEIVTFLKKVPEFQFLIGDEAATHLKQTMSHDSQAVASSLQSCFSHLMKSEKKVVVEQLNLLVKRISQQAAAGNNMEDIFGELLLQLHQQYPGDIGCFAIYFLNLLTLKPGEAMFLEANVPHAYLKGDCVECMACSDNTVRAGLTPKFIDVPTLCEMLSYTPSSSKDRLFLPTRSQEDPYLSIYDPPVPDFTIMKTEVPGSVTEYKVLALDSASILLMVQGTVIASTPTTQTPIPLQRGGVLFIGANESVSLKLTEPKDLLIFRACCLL
TNAP inh hiacc: inhibitors of human TNAP at high phosphate acceptor concentration; P05186; purified TNAP, CDP-star luminescence, 1 M DEA; inhibition, % at 20 µM; 200,000 tested, 0.03% active; AID 1135;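 active = over 50% inhibition of tissue-nonspecific alkaline phosphatase at 20 µM in the single-dose screen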;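 note: plate controls were DMSO wells for no effect and EDTA-quenched wells as full inhibition for full effect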
PMI act satM6P: increases human PMI activity with near-saturating mannose 6-phosphate | P34949 | coupled PMI enzyme assay, resazurin fluorescence, 20 min; hits give high values; 1 = untreated enzyme, 0 = substrate-free blank | activation factor at 20 µM | 190,000 tested, 0.34% active | AID 1216;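 active = activation factor of 2 or more at 20 µM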
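test system = human PMI in coupled enzyme assay | medium = HEPES-buffered pH 7.4 with magnesium and detergent | also added = 1.0 mM mannose-6-phosphate substrate with 0.22 mM NADP+ | compound = 20 µM single dose | times = 20 min incubation at room temperature | measured by = resorufin fluorescence (Ex 544/Em 590 nm) from resazurin via diaphorase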
Active calls of the source: *; . = not tested or not shown. Only some compounds are listed: those with a hit (about 0.64% of all), similar ones and a draw of the others.

SMILES	TNAP act hi DEA	TNAP inh no acc	PMI act	TNAP inh hiacc	PMI act satM6P
COC(=O)CCC(=O)Nc1cccc([N+](=O)[O-])c1	1.1	-17.8	1	-7.8	1
CCSc1cc(C2C(C#N)=C(N)OC(C)=C2C(=O)OC)c(C)o1 (configuration not stated)	1	-9.5	1.5	-1.9	2*
Oc1ccc(/C=N/Nc2cccc3cccnc23)c(O)c1	0.9	-13.6	1.4	6.7	1.8
CCCn1c(C(C)NC(=O)c2ccccc2)nc2ccccc21 (configuration not stated)	1	-10.8	1.1	-3.0	1.1
NC(=O)N1CCC2(CC1)NC(=O)N(c1ccccc1)N2	1	-11.0	1.6	1.1	2.5*
Cc1noc(C)c1N=Nc1ccc(Br)cc1C(=O)O	1	-3.5	1.2	0.8	1.1
CCOC(=O)C1CCN(Cc2c(O)c3ccccc3oc2=O)CC1	1	-12.0	0.9	-3.0	0.8
CN=c1scc(-c2ccc(F)cc2)n1/N=C/c1ccc(O)c(O)c1	0.8	69.7*	0.5	18.7	0.8
Clc1ccc(-c2n[nH]c3c2CCCC3)cc1	1	52.9*	0.9	-3.5	0.9
CSc1nc2oc3c(c2c2nncn12)CC(C)(C)SC3	1.1	-15.1	1.4	-5.1	2.6*
O=C(CSc1n[nH]c(-c2ccccc2)n1)Nc1ccc(Br)cn1	1	57.4*	1	1.6	1
COC(=O)c1ccc(CSc2n[nH]c(C)n2)o1	1	-3.5	0.9	-1.3	0.9
CC(=O)c1ccc2noc(-c3ccc(F)cc3)c2c1	0.9	2.3	1.7	6.3	2.1*
CC1CC(C)(C)CC2(C1)NC(=S)N(c1ccccc1)N2 (configuration not stated)	1	10.2	1.7	-2.8	2*
Cc1ccc(S(=O)(=O)N=Nc2c(O)[nH]c3ccccc23)cc1	1.1	-8.3	2.2*	-6.5	2.4*
COc1cccc2c(SCC(=O)N/N=C/c3ccccc3)cc(C)nc12	1	-10.2	0.9	-3.3	0.9
CCN1CCN(CCOc2cccc(Oc3ccccc3)c2)CC1	1.1	-9.7	1	-6.6	1
COC(=O)c1ccccc1NC(=O)CSc1n[nH]c(C)n1	1	1.4	1	-0.9	1
CCCCn1cnc2cc(C)c(C)cc21	1	-11.4	1	-4.1	1
Cc1cc(C(=O)CCl)c(C)n1-c1c(C)n(C)n(-c2ccccc2)c1=O	1	-6.9	1.2	-1.1	1.1
CCOc1ccc(C(=O)CN2CCN(S(=O)(=O)c3ccc(F)cc3)CC2)cc1	1	-2.9	1.2	1.2	1.3
O=S(=O)(c1ccc(N=C2NN=C(c3cc(F)ccc3F)CS2)cc1)N1CCOCC1	1	-10.5	1.7	0.5	2.3*
N#Cc1cnn2ccc(-c3cc(N4CCOCC4)ccc3[N+](=O)[O-])nc12	0.9	9.0	1	11.5	1
COc1cc(C)c(NC(=O)C(=S)NCCc2ccccc2)cc1C	1.1	-96.3	0.8	-6.3	0.9
Cc1ccc(OCC(=O)NN=C2c3ccccc3-c3ccccc32)cc1	1	4.4	1.1	-2.6	1.1
SMILES	TNAP act hi DEA	TNAP inh no acc	PMI act	TNAP inh hiacc	PMI act satM6P
Oc1ccc(C2=Nn3c(nnc3-c3ccco3)SC2)cc1O	0.6	91.0*	0.4	39.5	0.4
CCN(c1ccc(NC(=O)COC(=O)CCc2cc(OC)c(OC)c(OC)c2)cc1)C(C)C	1.1	-1.3	1.1	-6.7	1
O=[N+]([O-])c1cccnc1N1CCC(c2cc(-c3ccc(Cl)cc3)n[nH]2)CC1	1	50.2*	0.9	3.2	0.9
Cc1cc(C)c(S(=O)(=O)c2ccccc2)c(N2CCOCC2)n1	1	-3.9	1	0.7	1
CCCCNC(=S)Nc1cccc2cnccc12	1	-11.4	0.9	0.7	1
S=C(N=Nc1ccccc1)NNc1ccccc1	0.9	21.5	1.8	8.5	2.7*
O=C(O)C1Nc2c(O)cc(Cl)c([N+](=O)[O-])c2C2C=CCC12 (configuration not stated)	0.7	65.0*	1.7	31.3	2.2*
S=C1NC2(CCCCC2)NN1c1ccccc1	1	-9.8	1.8	-4.2	2.9*
CCOC(=O)c1cc(NC(=O)Nc2nc3ccccc3s2)c(C)nc1C	1	58.0*	0.9	3.0	1
CCN1/C(=C\C(=S)Nc2ccccc2)Sc2ccccc21	1	8.7	.	4.7	.
CCCCN1CC2=C(C1=O)C(c1ccc(O)cc1)NC(=O)N2C (configuration not stated)	1	-6.7	1.1	0.5	1.1
COC(=O)c1ccc(NC(C)=O)cc1O	1.1	-5.8	1	-5.1	1
CCOC(=O)C(=NC(C)CC)NNc1ccc(Br)cc1 (configuration not stated)	1	3.7	1.6	-1.7	2.7*
S=C(NCCc1ccccc1)Nc1cccc2cnccc12	1	53.1*	0.9	1.5	0.4
CCn1c(C)nc2cc(C(=O)NNC(=O)Nc3ccc(Cl)cc3)ccc21	1.1	-69.7	1.9	-7.1	2.8*
CCC(=O)NC(=S)NNC(=O)c1ccc(O)cc1	0.9	97.3*	.	6.9	.
c1ccc(-c2cn3nc4c(nc3n2)CCCC4)cc1	1	-31.8	1.5	-2.5	1.8
CC1=NN(c2ccccc2)C(=O)/C1=C/C=C/C=C/N(C)C	0.4	36.4	0.5	55.1*	0.5
Cc1cc(C)c2c(-n3cccc3)n[nH]c2n1	1	68.4*	1	-1.4	1
CCOc1cc(/C=N/NC(=O)C(=O)Nc2cc(Cl)ccc2C)ccc1O	1	-26.0	1.1	-2.5	0.9
O=C(O)c1ccccc1C(=O)N1N=C2/C(=C/c3cccc([N+](=O)[O-])c3)CCCC2C1c1cccc([N+](=O)[O-])c1 (configuration not stated)	1	78.8*	1	3.1	1
CC(=O)N1CCC2(CC1)NC(=O)N(c1ccccc1)N2	1	-3.7	1.6	3.0	2.4*
CCn1c(=S)ccc2ccc(OC)cc21	1.1	-14.8	1.6	-5.3	2*
C/C(=N\O)C(C)NC(=O)c1ccccc1 (configuration not stated)	1	-6.4	0.9	-1.9	1
O=C(CCSc1ccccn1)c1ccccc1	1	-7.8	1.1	-1.6	1.3
CC(C)(C)c1ccc(S(=O)(=O)N2CCC(CO)(CC3CCCCO3)CC2)cc1 (configuration not stated)	1	-3.1	1	-4.4	0.9
CC(C)(C)C(O)CN1CCCC1 (configuration not stated)	1.1	-8.9	1.2	-5.1	1.1

From PubChem BioAssay
